The text below walks through data of PMC9055920 (RSC Advances, 2020).

Assay [1] deals with Saccharomyces cerevisiae α-glucosidase (Saccharomyces cerevisiae, UniProt P53341). Briefly: α-Glucosidase enzyme activity. Format: biochemical. To be noted: at the concentration of 125 μmol L^−1.
The target of assay [2] is T1, α-glucosidase (Saccharomyces cerevisiae, UniProt P53341). Briefly: Kinetic analysis of inhibitory type. The format is biochemical. To be noted: Lineweaver–Burk plots.
In assay [3] the target is T1, α-glucosidase. The experiment in a line: Fluorescence quenching and thermodynamic analysis. Format: binding. Particulars: for ΔH° enthalpy change / ΔS° entropy change: van't Hoff plot over 298, 304, 310 K.
The test system of assay [4] is α-glucosidase. Particulars: cited from earlier work.
The target in assay [5] is T1, α-glucosidase. The experiment in a line: CD spectroscopy of secondary structure. In short, it runs like this:
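Far-UV CD spectra (190–250 nm) were recorded for S. cerevisiae α-glucosidase held at 2 μmol L−1, with test flavonol added at flavonol:enzyme molar ratios of 0:1, 40:1 and 80:1. Each spectrum was averaged over three scans under constant nitrogen flush, and the buffer signal was subtracted. Experiments were done in triplicate.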

Assay [6] deals with T1, α-glucosidase. The experiment in a line: Reversibility, plots of v vs. [α-glucosidase]. Particulars: myricetin 0–6.25 × 10^−5 mol L^−1, c(pNPG) = 3.13 × 10^−4 mol L^−1. Format: biochemical.
The mark [7] stands for this setting: natural α-glucosidase inhibitors.
[8] abbreviates: clinically used antidiabetic drugs.
Where [9] appears, read: molar ratio of myricetin to α-glucosidase 40 : 1.
Setting [10] is: molar ratio of myricetin to α-glucosidase 80 : 1.

Molecules are shown by their SMILES. Where two headings read alike, the source gives them in different places.

T1 sequence (P53341 whole entry): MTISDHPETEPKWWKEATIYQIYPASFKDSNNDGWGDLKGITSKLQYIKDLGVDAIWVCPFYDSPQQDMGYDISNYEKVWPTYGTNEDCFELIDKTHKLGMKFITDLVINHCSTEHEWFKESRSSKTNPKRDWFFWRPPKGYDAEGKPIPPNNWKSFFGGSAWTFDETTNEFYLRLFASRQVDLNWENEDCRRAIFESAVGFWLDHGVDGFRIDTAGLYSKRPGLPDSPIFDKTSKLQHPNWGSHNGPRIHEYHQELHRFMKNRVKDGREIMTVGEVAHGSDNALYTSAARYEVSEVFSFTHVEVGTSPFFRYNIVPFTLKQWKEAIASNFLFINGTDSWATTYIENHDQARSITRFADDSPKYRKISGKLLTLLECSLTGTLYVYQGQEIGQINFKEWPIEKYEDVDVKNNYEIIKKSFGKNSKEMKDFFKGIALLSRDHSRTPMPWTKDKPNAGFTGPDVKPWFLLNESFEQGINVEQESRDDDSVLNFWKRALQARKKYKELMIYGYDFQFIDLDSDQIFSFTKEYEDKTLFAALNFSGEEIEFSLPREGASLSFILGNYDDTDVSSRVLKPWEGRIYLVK
Sequence of Saccharomyces cerevisiae α-glucosidase (P53341 whole entry): as above

On to `O=c1c(O)c(-c2ccc(O)c(O)c2)oc2cc(O)cc(O)c12` [quercetin], for which the “inhibition of the activity of α-glucosidase” value in assay [1] was “approximately 75%”. The Inhibitory type result at α-glucosidase [2] is reported as “Mixed-type”. For the same compound, at α-glucosidase [3] (298 K), the “Ksv, Stern–Volmer quenching constant” value is given as 11.42 ± 0.06 ×10^4 L mol^−1; the “n, number of binding sites per protein molecule” value (“n, number … per protein molecule” for short) stood at 0.97 ± 0.01; the “ΔG° free energy change” value is -6.948 ± 0.0072 kcal/mol. Besides, on α-glucosidase [3] (304 K), the “Ksv, Stern–Volmer quenching constant” value is given as 11.20 ± 0.06 ×10^4 L mol^−1; the “n, number … per protein molecule” value came to 0.99 ± 0.01; the “ΔG° free energy change” value was -7.027 ± 0.0072 kcal/mol. Besides, at α-glucosidase [3] (310 K), the “n, number … per protein molecule” value stood at 1.01 ± 0.01 and the “ΔG° free energy change” value is -7.108 ± 0.0096 kcal/mol. Moreover, at α-glucosidase [3], the “ΔH° enthalpy change” value is -2.923 ± 0.234 kcal/mol and the “ΔS° entropy change” value was found to be 56.51 ± 3.27 J mol^−1K^−1.
Turning to `O=c1c(-c2ccc(O)cc2)coc2cc(O)cc(O)c12` [genistein], the “type of α-glucosidase inhibition (reported)” value with α-glucosidase [4] (setting [7]) is “mixed-type”.
As for `O=c1c(O)c(-c2ccccc2)oc2cc(O)cc(O)c12` [galangin], the “type of α-glucosidase inhibition (reported)” value in the assay with α-glucosidase [4] (setting [7]) is listed as “mixed-type”.
`OCCN1C[C@H](O)[C@@H](O)[C@H](O)[C@H]1CO` [miglitol]: the “type of α-glucosidase inhibition (reported)” value in the assay with α-glucosidase [4] (setting [8]) was “competitive inhibitors”.
With `O=c1cc(-c2ccc(O)c(O)c2)oc2cc(O)cc(O)c12` [luteolin], the “type of α-glucosidase inhibition (reported)” value in the assay on α-glucosidase [4] (setting [7]) is “mixed-type”.
On to `C[C@H]1O[C@H](O[C@H]2[C@H](O)[C@@H](O)[C@@H](O[C@H]3[C@H](O)[C@@H](O)C(O)O[C@@H]3CO)O[C@@H]2CO)[C@H](O)[C@@H](O)[C@@H]1N[C@H]1C=C(CO)[C@@H](O)[C@H](O)[C@H]1O` (stereo partly drawn) [acarbose, reference compound], for which the Inhibitory type result at α-glucosidase [2] was “Competitive”. For the same compound, the “type of α-glucosidase inhibition (reported)” value in the assay with α-glucosidase [4] (setting [8]) is on record as “competitive inhibitors”.
For the compound `O=c1c(O)c(-c2ccc(O)cc2O)oc2cc(O)cc(O)c12` [morin], the “type of α-glucosidase inhibition (reported)” value in the assay with α-glucosidase [4] (setting [7]) is on record as “mixed-type”.
On to `O=c1c(O)c(-c2cc(O)c(O)c(O)c2)oc2cc(O)cc(O)c12` [myricetin], for which the Inhibitory type result at α-glucosidase [2] is “Mixed-type”. Also, at α-glucosidase [3] (298 K), the “Ksv, Stern–Volmer quenching constant” value was 14.26 ± 0.03 ×10^4 L mol^−1; the “n, number … per protein molecule” value is 0.99 ± 0.01; the “ΔG° free energy change” value was -7.012 ± 0.012 kcal/mol. Besides, on α-glucosidase [3] (304 K), the “Ksv, Stern–Volmer quenching constant” value is 13.81 ± 0.04 ×10^4 L mol^−1; the “n, number … per protein molecule” value is 1.04 ± 0.01; the “ΔG° free energy change” value was -7.075 ± 0.0096 kcal/mol. Moreover, at α-glucosidase [3] (310 K), the “Ksv, Stern–Volmer quenching constant” value is given as 13.05 ± 0.03 ×10^4 L mol^−1; the “n, number … per protein molecule” value worked out at 1.06 ± 0.01; the “ΔG° free energy change” value was -7.139 ± 0.0096 kcal/mol. Further, at α-glucosidase [3], the “ΔH° enthalpy change” value was -3.862 ± 0.136 kcal/mol and the “ΔS° entropy change” value amounted to 44.22 ± 1.17 J mol^−1K^−1. Besides, at α-glucosidase [5] (setting [9]), the “random coil percentage of α-glucosidase” value is reported as 28.0%, the “α-helix content of α-glucosidase” value is reported as 17.6%, the “β-sheet proportion of α-glucosidase” value stood at 45.7% and the “β-turn content of α-glucosidase” value was 8.7%. For the same compound, on α-glucosidase [5] (setting [10]), the “random coil percentage of α-glucosidase” value stood at 28.2%, the “α-helix content of α-glucosidase” value turned out to be 15.5%, the “β-sheet proportion of α-glucosidase” value is recorded as 49.9% and the “β-turn content of α-glucosidase” value stood at 6.4%. For the same compound, the reversibility of inhibition result on α-glucosidase [6] was “reversible inhibitor”.
Regarding `OCC(CO)N[C@H]1C[C@](O)(CO)[C@@H](O)[C@H](O)[C@H]1O` [voglibose], the “type of α-glucosidase inhibition (reported)” value with α-glucosidase [4] (setting [8]) is “competitive inhibitors”.
For the compound `O=c1c(O)c(-c2ccc(O)cc2)oc2cc(O)cc(O)c12` [kaempferol], the “inhibition of the activity of α-glucosidase” value in assay [1] is “approximately 60%”. On α-glucosidase [2], the Inhibitory type entry is reported as “Mixed-type”. At α-glucosidase [3] (298 K), the “Ksv, Stern–Volmer quenching constant” value was 9.91 ± 0.08 ×10^4 L mol^−1; the “n, number … per protein molecule” value is 0.87 ± 0.01; the “ΔG° free energy change” value is -6.938 ± 0.0072 kcal/mol. On α-glucosidase [3] (304 K), the “Ksv, Stern–Volmer quenching constant” value is reported as 8.81 ± 0.05 ×10^4 L mol^−1; the “n, number … per protein molecule” value is given as 0.93 ± 0.01; the “ΔG° free energy change” value is -7.032 ± 0.0024 kcal/mol. On α-glucosidase [3] (310 K), the “Ksv, Stern–Volmer quenching constant” value is given as 8.04 ± 0.02 ×10^4 L mol^−1; the “n, number … per protein molecule” value is given as 0.98 ± 0.01; the “ΔG° free energy change” value is -7.122 ± 0.0048 kcal/mol. For the same compound, on α-glucosidase [3], the “ΔH° enthalpy change” value was -2.32 ± 0.237 kcal/mol and the “ΔS° entropy change” value is recorded as 64.84 ± 3.25 J mol^−1K^−1.
